Test results reported in ChEMBL document CHEMBL3400028, “Evaluation of Aconitum diterpenoid alkaloids as antiproliferative agents” (2015).

Columns and labels:
Format in all cases: functional
[1] = test system: KB; assay: Antiproliferative activity against human KB cells by sulforhodamine B assay
Method in brief: (§1)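 Cells in RPMI 1640 (25 mM HEPES, 2 mM L-glutamine, 10% heat-inactivated FBS, antibiotics) at 37 °C, 5% CO2. Seeded at 3–5 × 10³/well with graded concentrations, paclitaxel as assay control, for 72 h. TCA-fixed, stained with 0.04% SRB, dye dissolved in 10 mM Tris, A515 read. GI50 is the concentration halving absorbance versus untreated cells; three or more experiments.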

[2] = Selectivity ratio of GI50 for human KB cells to GI50 for multidrug-resistant P-gp expressing human KBVIN cells
Method in brief: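 Ratio of GI50 in parental KB to GI50 in P-gp-overexpressing KB-VIN. […] KB-VIN cells were grown 7–10 days without vincristine before the assay.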

[3] = test system: DU-145; assay: Antiproliferative activity against human DU145 cells by sulforhodamine B assay; method in brief: as §1
[4] = test system: A549; assay: Antiproliferative activity against human A549 cells by sulforhodamine B assay; method in brief: as §1
[5] = Antiproliferative activity against multidrug-resistant P-gp expressing human KBVIN cells by sulforhodamine B assay
Method in brief: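 Vincristine-resistant KB subline kept in 100 nM vincristine, then grown 7–10 days without it before testing. RPMI 1640 with 10% FBS, 37 °C, 5% CO2. 3–5 × 10³ cells/well exposed 72 h to a concentration series, paclitaxel as assay control. SRB staining after TCA fixation, A515 read. GI50 is the 50% absorbance reduction versus untreated cells; three or more experiments.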

| Structure (SMILES) | GI50 [1] [µM] | RatioGI50 [2] | GI50 [3] [µM] | GI50 [4] [µM] | GI50 [5] [µM] |
| --- | --- | --- | --- | --- | --- |
| CCN1C[C@]2(C)CC[C@H](OC)[C@@]34[C@@H]5C[C@H]6[C@H](OC)[C@@H]5[C@@]5(C[C@@H]6OC)OCO[C@@]5([C@@H](OC(=O)c5cccc(C(F)(F)F)c5)[C@H]23)[C@@H]14 | 10 | 10 | 10 | 10 | 10 |
| CCN1C(=O)[C@]2(C)CC[C@H](OC)[C@@]34[C@@H]5C[C@H]6[C@H](OC)[C@@H]5[C@@]5(C[C@@H]6OC)OCO[C@@]5([C@@H](O)[C@@H]32)[C@@H]14 | > 20 | >20 | > 20 | > 20 | > 20 |
| C=C1[C@@H](O)[C@]23C[C@@H]1[C@@H](OC(=O)c1ccccc1)C[C@H]2[C@@]12C4C3C[C@@H]1[C@@](C)(CC[C@H]2O)CN4CC | > 20 | >20 | > 20 | > 20 | > 20 |
| C=C1[C@@H](O)[C@]23C[C@@H]1[C@@H](OC(=O)c1ccc(OC)cc1)C[C@H]2[C@@]12C4C3C[C@@H]1[C@@](C)(CC[C@H]2O)CN4CC | > 20 | >20 | > 20 | > 20 | > 20 |
| CO[C@H]1[C@@H]2C[C@@H]3[C@H]1[C@](O)(C[C@@H]2OC)[C@@]1(O)C2NC(=O)[C@]4(COC(=O)c5ccccc5N)CC[C@H](OC)[C@@]23[C@@H]4[C@@H]1OC | > 20 | >20 | > 20 | > 20 | > 20 |
| CO[C@H]1[C@@H]2C[C@@H]3[C@H]1[C@](O)(C[C@@H]2OC)[C@@]1(O)C2N=C[C@]4(COC(=O)c5ccccc5N)CC[C@H](OC)[C@@]23[C@@H]4[C@@H]1OC | > 20 | >20 | > 20 | > 20 | > 20 |
| C=C1[C@H]2C[C@@]3([C@@H]1OC(C)=O)[C@@H](C[C@@H]2O)[C@@]12C4[C@@H]3C[C@@H]1[C@@](C)(CC[C@@H]2O)CN4CC | > 20 | >20 | > 20 | > 20 | > 20 |
| C=C1[C@H]2C[C@@]3([C@@H]1OC(C)=O)[C@@H](C[C@@H]2O)[C@@]12C4[C@@H]3C[C@@H]1[C@@](C)(CC[C@@H]2O)C[N+]4([O-])CC (stereo not given in full) | > 20 | >20 | > 20 | > 20 | > 20 |
| C=C1[C@H]2C[C@@]3([C@@H]1OC(C)=O)[C@@H](C[C@@H]2OC(C)=O)[C@@]12C4[C@@H]3C[C@@H]1[C@@](C)(CC[C@@H]2O)CN4CC | > 20 | >20 | > 20 | > 20 | > 20 |
| C=C1[C@H]2C[C@@]3([C@@H]1O)[C@@H](C[C@@H]2O)[C@@]12C4[C@@H]3C[C@@H]1[C@@](C)(CC[C@@H]2OC(C)=O)CN4CC | > 20 | >20 | > 20 | > 20 | > 20 |
| C=C1[C@H]2C[C@@]3([C@@H]1OC(C)=O)[C@@H](C[C@@H]2OC(=O)c1ccccc1)[C@@]12C4[C@@H]3C[C@@H]1[C@@](C)(CC[C@@H]2O)CN4CC | > 20 | >20 | > 20 | > 20 | > 20 |
| C=C1[C@@H](O)[C@]23C[C@@H]1[C@@H](OC(=O)c1ccc(OC)c(OC)c1)C[C@H]2[C@@]12C4C3C[C@@H]1[C@@](C)(CC[C@H]2O)CN4CC | > 20 | >20 | > 20 | > 20 | > 20 |
| C=C1[C@@H](OC(C)=O)[C@]23C[C@@H]1[C@@H](OC(C)=O)C[C@H]2[C@@]12C4C3C[C@@H]1[C@@](C)(CC[C@H]2OC(C)=O)CN4CC | > 20 | >20 | > 20 | > 20 | > 20 |
